Key:
[1] = Botryllamide G plasma pharmacokinetics in wild-type mice; format: in vivo; details: male, FVB, mouse, iv, 13.4 mg/kg
Outline: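 Destructive sampling (n = 3 per timepoint) ran 0.25–24 h into heparinized plasma. Phospholipid-removal/methanol precipitation, then isocratic C18 LC-MS/MS (20–50,000 ng/mL). AUClast used Bailer's method. t1/2 = ln2/terminal kEL, from concentrations above LLOQ.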

[2] = Aqueous solubility in intravenous formulation; format: physicochemical; details: limited the dose to 13.4 mg/kg
ABCB1 = details: read-out: IC50 ABCB1 inhibition; in vitro; cited from earlier work
[3] = Lapatinib brain and plasma exposure in wild-type FVB mice; format: in vivo, mouse
[4] = Lapatinib brain and plasma exposure in Mdr1a/Mdr1b; format: in vivo, mouse; details: for lapatinib brain AUC through 8 h: Mdr1a/Mdr1b (-/-) mice; for AUC: male, FVB, mouse, brain, oral
[5] = Abcg2 knockout animals (so in the source); cited from earlier work

Row | Kp ([3]; male, FVB, mouse, brain and plasma, oral, 90 mg/kg) | AUC ([3]; male, FVB, mouse, plasma, oral, 90 mg/kg) | lapatinib brain exposure through 1 h (AUC0-1 h) ([3]; wild-type mice, doublet (lapatinib + botryllamide G)) | lapatinib brain exposure AUC through 24 h ([3]; wild-type mice, lapatinib + botryllamide G + tariquidar 4 mg/kg i.v. (triplet)) | lapatinib plasma AUC ([3]; wild-type mice, lapatinib + botryllamide G, 24 h) | lapatinib brain AUC through 24 h ([3]; wild-type mice, lapatinib alone (abstract)) | lapatinib brain exposure through 1 h (AUC0-1 h) ([3]; wild-type mice, singlet (lapatinib alone)) | lapatinib brain exposure through 1 h (AUC0-1 h) ([3]; wild-type mice, singlet (lapatinib alone), listed as Lapatinib) | lapatinib brain exposure through 1 h (AUC0-1 h) ([3]; wild-type mice, triplet (lapatinib + botryllamide G + tariquidar)) | lapatinib brain exposure through 1 h (AUC0-1 h) ([3]; wild-type mice, triplet (lapatinib + botryllamide G + tariquidar), listed as Lapatinib) | lapatinib brain AUC through 8 h ([4]; lapatinib + botryllamide G) | lapatinib brain AUC through 8 h ([4]; lapatinib alone) | AUC [4] | AUC ([4]; 90 mg/kg) | Compound | AUC [1] | Cmax [1] | half-life [1] | aqueous solubility [2] | IC50 (ABCB1) | increase in lapatinib brain concentrations [5]
1 |  |  |  |  |  |  |  |  |  |  |  |  |  |  | CO/C(=C\c1ccc(O)cc1)C(=O)N/C=C/c1cc(Br)c(O)c(Br)c1 [botryllamide G] | 2090 ng·h/mL | 4110 ng/mL | 4.6 h | poor | > 50 µM | 
2 | 0.067 | 66400 ng·h/mL | 48.3 ± 14.9 pg·h/mg | 2878 pg·h/mg | 71,576 h*pg/mg | 4461 ng·h/mL | 120 ± 39.9 pg·h/mg | 120 pg·h/mg | 298 ± 44.6 pg·h/mg | 298 pg·h/mg | 4007 pg·h/mg | 2058 pg·h/mg | 4010 ng·h/mL | 2060 ng·h/mL | CS(=O)(=O)CCNCc1ccc(-c2ccc3ncnc(Nc4ccc(OCc5cccc(F)c5)c(Cl)c4)c3c2)o1 [lapatinib, N-{3-chloro-4-[(3-fluorobenzyl)oxy]phenyl}-6-[5-({[2-(methylsulfonyl)ethyl]amino}methyl)-2-furyl]-4-quinazolinamine] |  |  |  |  |  | approximately 40 fold
